Measured values taken from ChEMBL document CHEMBL1123921, “Quinolonecarboxylic acids. 2. Synthesis and antibacterial evaluation of 7-oxo-2,3-dihydro-7H-pyrido[1,2,3-de][1,4]benzothiazine-6-carboxylic acids” (J Med Chem, 1987).
Values after ≈ are worked out from the molar mass of the structure shown.

What was measured:
Type in all cases: functional
Escherichia coli = test: In vitro antibacterial activity against clinical isolates of Escherichia coli 15 (gram negative) by agar dilution assay.
Method in brief: (§1)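 Agar dilution on Isosensitest agar; compound incorporated by twofold serial dilution. Overnight broth cultures delivered by multipoint inoculator at 10⁵ CFU per point. Plates read after 18 h at 37 °C. MIC taken as the lowest concentration giving complete growth inhibition.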

Klebsiella pneumoniae = test: In vitro antibacterial activity against clinical isolates of Klebsiella pneumoniae-4 (gram negative) by agar dilution assay.; method in brief: as §1
Staphylococcus aureus = test: In vitro antibacterial activity against clinical isolates of Staphylococcus aureus 18773 (gram-positive) by agar dilution assay.; method in brief: as §1
Enterobacter cloacae = test: In vitro antibacterial activity against clinical isolates of Enterobacter cloacae 041 (gram negative) by agar dilution assay.; method in brief: as §1
Morganella morganii = test: In vitro antibacterial activity against clinical isolates of Proteus morganii 27 (gram negative) by agar dilution assay.; method in brief: as §1
Pseudomonas aeruginosa = test: In vitro antibacterial activity against clinical isolates of Pseudomonas aeruginosa 2437 (gram negative) by agar dilution assay.; method in brief: as §1

Structure (SMILES)	MIC (Escherichia coli) [µg/mL]	MIC (Klebsiella pneumoniae) [µg/mL]	MIC (Staphylococcus aureus) [µg/mL]	MIC (Enterobacter cloacae) [µg/mL]	MIC (Morganella morganii) [µg/mL]	MIC (Pseudomonas aeruginosa) [µg/mL]
O=C(O)c1cn2c3c(cc(F)c(N4CCCC4)c3c1=O)SCC2	> 100	> 100	> 100			
O=C(O)c1cn2c3c(c(Cl)c(F)cc3c1=O)SCC2	0.39 (≈ 1.3 µM)	0.78 (≈ 2.6 µM)	0.39 (≈ 1.3 µM)	0.39 (≈ 1.3 µM)	6.25 (≈ 20.9 µM)	> 25
O=C(O)c1cn2c3c(cc(N4CCCC4)c(Cl)c3c1=O)SCC2	> 100	> 100	100 (≈ 285 µM)		> 100	> 100
O=C(O)c1cn2c3c(cc(N4CCOCC4)cc3c1=O)SCC2	> 50	> 50	> 50	> 50	> 50	6.25 (≈ 18.8 µM)
O=C(O)c1cn2c3c(cc(F)cc3c1=O)SCC2	0.78 (≈ 2.94 µM)	3.12 (≈ 11.8 µM)	6.25 (≈ 23.6 µM)	6.25 (≈ 23.6 µM)	3.12 (≈ 11.8 µM)	50 (≈ 188 µM)
CCn1cc(C(=O)O)c(=O)c2cnc(N3CCNCC3)nc21 [PIPEMIDIC ACID]	0.39 (≈ 1.29 µM)	0.78 (≈ 2.57 µM)	3.12 (≈ 10.3 µM)	0.78 (≈ 2.57 µM)	3.12 (≈ 10.3 µM)	> 25
O=C(O)c1cn2c3c(c(Cl)c(N4CCCC4)cc3c1=O)SCC2	> 50	> 50	> 50	> 50	> 50	> 50
O=C(O)c1cn2c3c(cc(N4CCN(CCO)CC4)cc3c1=O)SCC2	100 (≈ 266 µM)		100 (≈ 266 µM)		> 50	> 100
O=C(O)c1cn2c3c(cc(F)cc3c1=O)S(=O)(=O)CC2	100 (≈ 336 µM)		> 50			> 50
O=C(O)c1cn2c3c(c(Cl)c(N4CCOCC4)cc3c1=O)SCC2	6.25 (≈ 17 µM)	> 50	> 50	> 50	> 50	6.25 (≈ 17 µM)
CN1CCN(c2cc3c4c(c2)c(=O)c(C(=O)O)cn4CCS3)CC1	100 (≈ 289 µM)		100 (≈ 289 µM)		100 (≈ 289 µM)	> 100
O=C(O)c1cn2c3c(cc(F)c(Cl)c3c1=O)SCC2	> 50	> 50	> 50	> 50	> 50	> 50
O=C(O)c1cn2c3c(c(N4CCSCC4)c(F)cc3c1=O)SCC2	3.12 (≈ 8.51 µM)	1.56 (≈ 4.26 µM)	0.78 (≈ 2.13 µM)	1.56 (≈ 4.26 µM)	6.25 (≈ 17.1 µM)	> 50
CC1COc2c(N3CCN(C)CC3)c(F)cc3c(=O)c(C(=O)O)cn1c23 (stereo not drawn) [OFLOXACIN]	0.19 (≈ 0.526 µM)	0.39 (≈ 1.08 µM)	0.19 (≈ 0.526 µM)	0.19 (≈ 0.526 µM)	0.78 (≈ 2.16 µM)	1.56 (≈ 4.32 µM)
O=C(O)c1cn2c3c(c(N4CCN(C(=O)C(F)(F)F)CC4)c(F)cc3c1=O)SCC2	< 0.39	< 0.39	1.56 (≈ 3.5 µM)	< 0.39	1.56 (≈ 3.5 µM)	12.5 (≈ 28.1 µM)
CCOC(=O)N1CCN(c2c(F)cc3c(=O)c(C(=O)O)cn4c3c2SCC4)CC1	6.25 (≈ 14.8 µM)	6.25 (≈ 14.8 µM)	0.39 (≈ 0.925 µM)	6.25 (≈ 14.8 µM)	> 50	> 50
CN1CCN(c2cc3c(=O)c(C(=O)O)cn4c3c(c2Cl)SCC4)CC1	> 50	> 50	> 50	> 50	> 50	6.25 (≈ 16.5 µM)
CCn1cc(C(=O)O)c(=O)c2cc(F)c(N3CCNCC3)cc21 [NORFLOXACIN]	0.19 (≈ 0.595 µM)	0.19 (≈ 0.595 µM)	0.19 (≈ 0.595 µM)	0.39 (≈ 1.22 µM)	0.78 (≈ 2.44 µM)	1.56 (≈ 4.89 µM)
O=C(O)c1cn2c3c(c(N4CCCC4)c(F)cc3c1=O)[S+]([O-])CC2 (stereo not drawn)	12.5 (≈ 35.7 µM)	25 (≈ 71.4 µM)	12.5 (≈ 35.7 µM)	50 (≈ 143 µM)	> 50	> 50
